The results in this text go back to PubChem BioAssay.

Assay [1] can be described thus: RPL19A-GFP modulators, yeast TOR pathway, confirmation, cell-based, S. cerevisiae, flow cytometry, cherry picks, mother/daughter gates (AID 2270;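 active = GFP response below 50% of the DMSO control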). As to conditions: S. cerevisiae RPL19A-GFP strain, 3 h, at 10 µM, stronger effect = lower value, 100 = same GFP as DMSO wells. Background: A flow cytometer gives signals particle by particle.
The nature of assay [2]: LAP4-GFP expression modulators in yeast, confirmation, cell-based, cherry picks, flow cytometry, mother/daughter gates (AID 2271;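 active = GFP response above 150% of the DMSO control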;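 note: ratio of sample to DMSO plate mean so 100% equals DMSO level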). To be noted: S. cerevisiae LAP4-GFP strain, 3 h, at 10 µM, stronger effect = higher value, 100 means same as DMSO control. The essentials:
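System – GFP-fusion yeast strain · Amount – 0.2 OD600 cells · Buffer or medium – SC growth medium · Dosing – single test-compound dose, 10 µM final · Schedule – 3 h treatment at 30 °C with rotation · Detection – GFP by flow cytometry · Read-out – per-gate (all, mother, daughter) GFP response vs DMSO · Benchmarks – positive rapamycin (400 ng/mL), negative DMSO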

Assay [3] can be described thus: modulators of MEP2-GFP levels in yeast, confirmation, S. cerevisiae, flow cytometry GFP, cherry picks (AID 2272;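 active = GFP response above 150% of the DMSO control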;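 note: ratio of well signal to plate DMSO mean so 100% equals DMSO level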). To be noted: S. cerevisiae MEP2-GFP strain, 3 h, at 10 µM, stronger effect = higher value.
Assay [4] can be described thus: AGP1-GFP expression modulators, hit retest, confirmation, cell-based, flow cytometry, S. cerevisiae, cherry picks (AID 2273).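 Note: median GFP channel fluorescence over the whole cell population gate.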 To be noted: S. cerevisiae AGP1-GFP strain, 3 h, at 10 µM.
The nature of assay [5]: modulators of CIT2-GFP expression in yeast, confirmation, S. cerevisiae, GFP fusion, cherry picks, mother/daughter gates (AID 2274). As to conditions: S. cerevisiae CIT2-GFP strain, flow cytometry, 3 h, at 10 µM, stronger effect = higher value.
Setting [6] is: measured here: daughter cell gate.
Where [7] appears, read: measured here: mother cell gate.
Where [8] appears, read: measured here: daughter cell gate response.
Where [9] appears, read: measured here: mother cell gate response.

Active and inactive are the calls of the source.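 Rule for the calls, unless noted: active = GFP response above 150% of the DMSO level; inconclusive = fewer than 70 events counted for a yeast strain; inactive = the rest.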

For `CC(C)c1ccc(C2C3CSCC=C3C(C#N)=C(N)C2(C#N)C#N)cc1` (configuration not stated), the GFP response vs DMSO in assay [1] is 97.2% (inactive); in assay [1] (setting [6]), 97.8%; in assay [1] (setting [7]), 95.3%; in assay [3], 101% (inactive). For the same molecule, the GFP response relative to DMSO in assay [2] is 111% (inactive); in assay [2] (setting [8]), 108%; in assay [2] (setting [9]), 115%. The GFP response, % of DMSO in assay [4] was 105% (inactive); in assay [5], 99.7% (inactive); in assay [5] (setting [6]) it was 100%; in assay [5] (setting [7]), 97.7%.
Consider `O=C1C=CC(=O)N1c1ccc(Sc2ccc([N+](=O)[O-])cc2)cc1`, for which the GFP response vs DMSO in assay [1] was 74% (inactive); in assay [1] (setting [6]), 96.8%; in assay [1] (setting [7]) it was 61.1%; in assay [3], 125% (inactive). Further, the values for the GFP response relative to DMSO in assay [2], in assay [2] (setting [8]) and in assay [2] (setting [9]) were 143% (inactive), 142% and 124%, respectively. Moreover, the GFP response, % of DMSO in assay [4] was 106% (inactive); in assay [5], 79.7% (inactive); in assay [5] (setting [6]), 90.5%; in assay [5] (setting [7]), 63.8%.
In the case of `CCCc1cc(=O)n(-c2nc3ccccc3s2)[nH]1`, the GFP response vs DMSO in assay [1] was 102% (inactive); in assay [1] (setting [6]), 102%; in assay [1] (setting [7]), 101%; in assay [3] it was 99% (inactive). For the same molecule, the GFP response relative to DMSO in assay [2] was 101% (inactive); in assay [2] (setting [8]), 101%; in assay [2] (setting [9]), 99.4%. The GFP response, % of DMSO is 104% (inactive) in assay [4], 97.3% (inactive) in assay [5], 97.4% in assay [5] (setting [6]) and 96.8% in assay [5] (setting [7]).
In the case of `O=C(O)CCc1ccc(-c2ccc(Br)cc2)o1`, the GFP response vs DMSO is 99.4% (inactive) in assay [1], 92.2% in assay [1] (setting [6]), 97% in assay [1] (setting [7]) and 99% (inactive) in assay [3]. For the same molecule, the GFP response relative to DMSO in assay [2] was 137% (inactive); in assay [2] (setting [8]) it was 119%; in assay [2] (setting [9]) it was 129%. Besides, the GFP response, % of DMSO is 86.6% (inactive) in assay [4], 84.3% (inactive) in assay [5], 81.2% in assay [5] (setting [6]) and 82.1% in assay [5] (setting [7]).
For the molecule `Cc1cccc(Cn2cc(/C=C/[N+](=O)[O-])c3ccccc32)c1`, the GFP response vs DMSO in assay [1] was 106% (inactive); in assay [1] (setting [6]) it was 103%; in assay [1] (setting [7]) it was 98%; in assay [3] it was 103% (inactive). In addition, the GFP response relative to DMSO in assay [2] is 111% (inactive); in assay [2] (setting [8]), 107%; in assay [2] (setting [9]), 114%. For the same molecule, the GFP response, % of DMSO was 101% (inactive) in assay [4], 97.3% (inactive) in assay [5], 95.6% in assay [5] (setting [6]) and 93.2% in assay [5] (setting [7]).
For the molecule `Cc1c(O)ccc(C(=O)CN2CCN(c3ccc(F)cc3)CC2)c1O`, the GFP response vs DMSO in assay [1] is 98% (inactive); in assay [1] (setting [6]), 97.3%; in assay [1] (setting [7]) it was 96.7%; in assay [3], 106% (inactive). For the same molecule, the GFP response relative to DMSO in assay [2] was 101% (inactive); in assay [2] (setting [8]), 99%; in assay [2] (setting [9]) it was 101%. The GFP response, % of DMSO in assay [4] is 101% (inactive); in assay [5] it was 101% (inactive); in assay [5] (setting [6]), 99.3%; in assay [5] (setting [7]), 102%.
On to `Cc1cc(C(=O)Nc2nc(-c3ccccn3)cs2)ccc1[N+](=O)[O-]`, for which the GFP response vs DMSO in assay [1] was 104% (inactive); in assay [1] (setting [6]), 107%; in assay [1] (setting [7]) it was 97.2%; in assay [3] it was 107% (inactive). Moreover, the GFP response relative to DMSO in assay [2] was 158% (active); in assay [2] (setting [8]) it was 149%; in assay [2] (setting [9]), 155%. Moreover, the GFP response, % of DMSO in assay [4] was 84.3% (inactive); in assay [5] it was 105% (inactive); in assay [5] (setting [6]), 110%; in assay [5] (setting [7]) it was 99.3%.
With `Cc1ccc(S(=O)(=O)N2CCCC2C(=O)Oc2ccccc2)cc1` (configuration not stated), the GFP response vs DMSO in assay [1] was 98.8% (inactive); in assay [1] (setting [6]) it was 99.1%; in assay [1] (setting [7]) it was 99.5%; in assay [3], 100% (inactive). Moreover, the GFP response relative to DMSO in assay [2] was 99.2% (inactive); in assay [2] (setting [8]) it was 99.2%; in assay [2] (setting [9]), 99.3%. In addition, the GFP response, % of DMSO was 95.6% (inactive) in assay [4], 98.3% (inactive) in assay [5], 97.2% in assay [5] (setting [6]) and 97.3% in assay [5] (setting [7]).
For the molecule `Cc1c(CC(C)C)nc(N)c(C#N)c1-c1ccccc1`, the GFP response vs DMSO in assay [1] was 98.4% (inactive); in assay [1] (setting [6]), 99.8%; in assay [1] (setting [7]) it was 99.7%; in assay [3], 102% (inactive). Moreover, the GFP response relative to DMSO is 94.2% (inactive) in assay [2], 89.3% in assay [2] (setting [8]) and 92.6% in assay [2] (setting [9]). The GFP response, % of DMSO in assay [4] is 98.7% (inactive); in assay [5], 102% (inactive); in assay [5] (setting [6]), 102%; in assay [5] (setting [7]), 100%.
With `O=[N+]([O-])c1cccnc1S(=O)(=O)c1ccccc1`, the GFP response vs DMSO in assay [1] is 97.6% (inactive); in assay [1] (setting [6]), 94.7%; in assay [1] (setting [7]) it was 96.2%; in assay [3] it was 103% (inactive). For the same molecule, the GFP response relative to DMSO in assay [2] is 114% (inactive); in assay [2] (setting [8]), 110%; in assay [2] (setting [9]), 112%. In addition, the GFP response, % of DMSO was 102% (inactive) in assay [4], 90.1% (inactive) in assay [5], 88.4% in assay [5] (setting [6]) and 89.5% in assay [5] (setting [7]).
As for `Cn1c(N2CCCC2)nc2c1c(=O)n(Cc1ccc(Cl)cc1)c(=O)n2C`, the GFP response vs DMSO in assay [1] is 91.8% (inactive); in assay [1] (setting [6]) it was 84.5%; in assay [1] (setting [7]), 87.5%; in assay [3] it was 94.7% (inactive). The GFP response relative to DMSO in assay [2] was 126% (inactive); in assay [2] (setting [8]) it was 109%; in assay [2] (setting [9]), 121%. The GFP response, % of DMSO in assay [4] is 98.4% (inactive); in assay [5], 81.4% (inactive); in assay [5] (setting [6]), 77.5%; in assay [5] (setting [7]), 76%.
As for `Oc1c(Br)cc(Br)cc1C=Nc1cccc2ncccc12`, the GFP response vs DMSO was 104% (inactive) in assay [1], 93.9% in assay [1] (setting [6]), 98.6% in assay [1] (setting [7]) and 103% (inactive) in assay [3]. Besides, the GFP response relative to DMSO in assay [2] is 125% (inactive); in assay [2] (setting [8]), 110%; in assay [2] (setting [9]), 126%. Besides, the GFP response, % of DMSO in assay [4] was 95.7% (inactive); in assay [5] it was 97.3% (inactive); in assay [5] (setting [6]), 99.2%; in assay [5] (setting [7]) it was 89.5%.
As to `O=C(N/N=C/c1ccccn1)c1sc2ccccc2c1Cl`, the GFP response vs DMSO in assay [1] was 103% (inactive); in assay [1] (setting [6]), 94%; in assay [1] (setting [7]), 103%; in assay [3], 114% (inactive). The GFP response relative to DMSO was 118% (inactive) in assay [2], 114% in assay [2] (setting [8]) and 126% in assay [2] (setting [9]). For the same molecule, the GFP response, % of DMSO in assay [4] was 99.3% (inactive); in assay [5], 84.7% (inactive); in assay [5] (setting [6]), 88.9%; in assay [5] (setting [7]) it was 82.8%.
Regarding `CC(C)(C)C1=CC=C(C(C)(C)C)C(=O)C1=O`, the GFP response vs DMSO in assay [1] was 102% (inactive); in assay [1] (setting [6]), 102%; in assay [1] (setting [7]), 99.7%; in assay [3], 104% (inactive). Also, the results for the GFP response relative to DMSO in assay [2], in assay [2] (setting [8]) and in assay [2] (setting [9]) were 136% (inactive), 131% and 136%, respectively. The GFP response, % of DMSO was 98.7% (inactive) in assay [4], 104% (inactive) in assay [5], 104% in assay [5] (setting [6]) and 96.8% in assay [5] (setting [7]).
With `Oc1ccc(Cl)cc1-c1cc(-c2ccco2)[nH]n1`, the GFP response vs DMSO was 103% (inactive) in assay [1], 100% in assay [1] (setting [6]), 104% in assay [1] (setting [7]) and 109% (inactive) in assay [3]. The GFP response relative to DMSO in assay [2] was 95% (inactive); in assay [2] (setting [8]), 94.1%; in assay [2] (setting [9]), 96.2%. Further, the GFP response, % of DMSO was 88.2% (inactive) in assay [4], 102% (inactive) in assay [5], 99.7% in assay [5] (setting [6]) and 101% in assay [5] (setting [7]).
With `Cc1ccc(C(=O)OCC(=O)Nc2ccccc2Sc2ccccc2)cc1C`, the GFP response vs DMSO in assay [1] was 99% (inactive); in assay [1] (setting [6]), 97.8%; in assay [1] (setting [7]), 99.7%; in assay [3], 96.6% (inactive). The values for the GFP response relative to DMSO in assay [2], in assay [2] (setting [8]) and in assay [2] (setting [9]) were 96.1% (inactive), 99.7% and 97.2%, respectively. The GFP response, % of DMSO in assay [4] was 99.3% (inactive); in assay [5], 103% (inactive); in assay [5] (setting [6]), 103%; in assay [5] (setting [7]), 105%.
In the case of `COc1ccc(N2C(=O)C(Cl)=C(Nc3c(C)n(C)n(-c4ccccc4)c3=O)C2=O)cc1`, the GFP response vs DMSO was 102% (inactive) in assay [1], 106% in assay [1] (setting [6]), 101% in assay [1] (setting [7]) and 99.5% (inactive) in assay [3]. For the same molecule, the GFP response relative to DMSO in assay [2] was 100% (inactive); in assay [2] (setting [8]) it was 101%; in assay [2] (setting [9]), 101%. The GFP response, % of DMSO in assay [4] is 89% (inactive); in assay [5], 92.1% (inactive); in assay [5] (setting [6]), 87.2%; in assay [5] (setting [7]), 87.5%.
